Series [1] concerns the target Pyruvate dehydrogenase kinase (Homo sapiens) (UniProt Q15119+Q15120+Q16654+Q15118). Kind of series: In vitro inhibition of pyruvate dehydrogenase kinase (PDHK) in primary enzymatic assay; Inactive. It counts as protein assay. The conditions noted are these: Sus scrofa. In short, it runs like this:
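Primary high-throughput enzymatic assay of PDH kinase inhibition using commercial porcine PDH complex; IC50 reported as μM ± standard error.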

The species named for a further series is Homo sapiens. Description: Effective concentration in human fibroblasts for increased oxidation of lactate. Format: functional, organism-based. In a few lines: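 Human fibroblasts incubated with [14C]lactate; PDH complex activation read as conversion of [14C]lactate to 14CO2 (modified Ofenstein assay); EC50 (μM ± standard error).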
Series [2] addresses T1, Pyruvate dehydrogenase kinase (Rattus norvegicus) (UniProt Q63065+A6IPZ9+Q64536+O54937). Description: In vivo percent of control lactate in 24 hr fasted rats at 100 umol/kg oral dose after 5 hours. Format: functional, organism-based. In a few lines:
(§1)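 Normal Sprague–Dawley rats, n = 6/group, fasted 24 h, then dosed orally (μmol/kg); blood lactate sampled at 2, 2.5 or 5 h postdose and expressed as percent of control; significance p < 0.05.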

Series [3] addresses T1, Pyruvate dehydrogenase kinase (Rattus norvegicus). Kind of series: In vivo percent of control lactate in 24 hr fasted rats at 100 umol/kg oral dose after 2.5 hours. It counts as functional, organism-based. In short, it runs like this: as §1
The target is the same in series [4]. Description: In vivo percent of control lactate in 24 hr fasted rats at 100 umol/kg oral dose. It counts as functional, organism-based. In short, it runs like this:
as §1

For series [5] the target is unchanged. Kind of series: In vivo percent of control lactate in 24 hr fasted rats at 250 umol/kg oral dose. Format: functional, organism-based. In short, it runs like this:
as §1

For series [6] the target is unchanged. Kind of series: In vivo percent of control lactate in 24 hr fasted rats at 30 uM/kg oral dose after 5 hours. It counts as functional, organism-based. In a few lines: as §1
For series [7] the target is unchanged. Kind of series: In vivo percent of control lactate in 24 hr fasted rats at 30 uM/kg oral dose after 2.5 hours. Format: functional, organism-based. In a few lines: as §1
For series [8] the target is unchanged. Description: In vivo percent of control lactate in 24 hr fasted rats at 300 umol/kg oral dose after 2.5 hours. Format: functional, organism-based. In a few lines:
as §1

Series [9] shares this target. Description: In vivo percent of control lactate in 24 hr fasted rats at 30 uM/kg oral dose. Format: functional, organism-based. Particulars: 30 umol/kg. In short, it runs like this:
as §1

For series [10] the target is unchanged. Description: In vivo percent of control lactate in 24 hr fasted rats at 300 umol/kg oral dose after 5 hours. Format: functional, organism-based. In a few lines: as §1
For series [11] the target is unchanged. Kind of series: In vivo percent of control lactate in 24 hr fasted rats at 10 uM/kg oral dose after 2.5 hours. Format: functional, organism-based. In short, it runs like this:
as §1

Series [12] can be described thus: Cmax after oral dosing of 100 umol/Kg. It counts as ADME, organism-based. The arrangement: dose 100 umol/Kg, route oral. The conditions noted are these: in vivo. In short, it runs like this: (§2)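 Plasma levels of parent drug profiled in rats after a single oral dose; t1/2, AUC (0–8 h), Tmax and Cmax derived from the plasma concentration–time profile.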
The nature of series [13]: Area Under Curve after oral dosing of 100 uM/Kg. Format: ADME. In short, it runs like this:
as §2

Series [14] in a line: Tmax after oral dosing of 100 uM/Kg. Format: ADME, organism-based. The conditions noted are these: in vivo. In a few lines: as §2
Series [15] can be described thus: Half-life after oral administration (100 uM/Kg). The conditions noted are these: in vivo. It counts as ADME, organism-based. In a few lines: as §2

Each structure is given as a SMILES string. The source made the active and inactive calls. No cut-off for these calls is given here.

Usually EC50 stands for the concentration that produces a half-maximal response. What is called Cmax is the highest concentration seen after dosing. For orientation: AUC means the area under the concentration-time curve, a measure of exposure. Broadly, the Tmax is the time from dosing to the highest level. For orientation: half-life means the time in which the quantity being followed falls by half.

In the case of `CCCCCCNC(=O)c1ccc(Cl)c(NC(=O)C(C)(O)C(F)(F)F)c1` (stereo unspecified), the NA entry in series [1] is “inactive”.

For `CC(O)(C(=O)Nc1cc(C(=O)N2CCCCC2)ccc1Cl)C(F)(F)F` (stereo unspecified), the NA result in [1] is “inactive”.

As to `COC(=O)c1ccc(Cl)c(NC(=O)C(C)(O)C(F)(F)F)c1` (stereo unspecified), the NA entry in series [1] was “inactive”.

As for `CC(O)(C(=O)Nc1ccccc1Cl)C(F)(F)F` (stereo unspecified), in the series filed under Homo sapiens, the EC50 was found to be 5.4 µM.

On to `C[C@@](O)(C(=O)Nc1ccc(S(=O)(=O)NCCc2ccc(F)cc2)cc1Cl)C(F)(F)F`, for which the results for the Control in series [2] and in series [3] were 69% and 124%, respectively.

`C[C@@](O)(C(=O)Nc1ccc(C(=O)NCCCO)cc1Cl)C(F)(F)F`: the Control in series [4] was 88%.

As to `CC(O)(C(=O)Nc1ccc(C(=O)c2ccccc2)cc1Cl)C(F)(F)F` (stereo unspecified), in the series listed under Homo sapiens, the response was half-maximal at 30 µM (EC50).

`C[C@@](O)(C(=O)Nc1ccc(C(=O)N2CCOCC2)cc1Cl)C(F)(F)F`: the Control in [4] was found to be 64%.

For `C=CCNS(=O)(=O)c1ccc(NC(=O)[C@@](C)(O)C(F)(F)F)c(Cl)c1`, the Control in [2] turned out to be 62%; in series [3], 76%.

In the case of `CC(O)(C(=O)Nc1ccc(C#N)cc1Cl)C(F)(F)F` (stereo unspecified), the Control in [5] came out at 78%.

Regarding `C[C@@](O)(C(=O)Nc1ccc(S(=O)(=O)NCCCN2CCCC2=O)cc1Cl)C(F)(F)F`, the Control is 66% in series [6], 87% in [7], 52% in [2] and 51% in series [3].

Molecule `C[C@@](O)(C(=O)Nc1ccc(S(C)(=O)=O)cc1Cl)C(F)(F)F` yielded a Control in series [5] of 65%.

Molecule `COc1ccc(NC(=O)C(C)(O)C(F)(F)F)cc1` (stereo unspecified) displayed an EC50 in the series listed under Homo sapiens of 43.1 µM.

In turn, `CC(O)(C(=O)Nc1cccc(C(=O)c2ccccc2)c1)C(F)(F)F` (stereo unspecified) returned an EC50 in the series listed under Homo sapiens of 10 µM.

In the case of `CC(O)(C(=O)Nc1cc(C(=O)O)ccc1Cl)C(F)(F)F` (stereo unspecified), the NA result in series [1] was “inactive”.

Consider `CC(=O)c1ccccc1NC(=O)C(C)(O)C(F)(F)F` (stereo unspecified), for which the EC50 in the series listed under Homo sapiens was found to be 14 µM.

With `C[C@@](O)(C(=O)Nc1ccc(C(=O)O)cc1Cl)C(F)(F)F`, a half-maximal response in the series filed under Homo sapiens (EC50) required 1.4 µM.

On to `CC(O)(C(=O)Nc1ccc(C(=O)N2CCCCC2)cc1Cl)C(F)(F)F` (stereo unspecified), for which the EC50 in the series listed under Homo sapiens turned out to be 0.71 µM.

`C[C@@](O)(C(=O)Nc1ccc(S(=O)(=O)N2CCNCC2)cc1Cl)C(F)(F)F`: the Control in [8] amounted to 77%.

As to `CCCCCCNC(=O)c1ccc(NC(=O)C(C)(O)C(F)(F)F)c(Cl)c1` (stereo unspecified), the EC50 in the series listed under Homo sapiens is 5.5 µM.

On to `C[C@@](O)(C(=O)Nc1ccc(S(=O)(=O)NCCN2CCOCC2)cc1Cl)C(F)(F)F`, for which the Control in series [2] amounted to 84%; in series [3], 71%.

Take `CC(O)(C(=O)Nc1cc(C(=O)c2ccccc2)ccc1Cl)C(F)(F)F` (stereo unspecified): the NA result in series [1] was “inactive”.

Turning to `CC(O)(C(=O)Nc1ccccc1-c1ccccc1)C(F)(F)F` (stereo unspecified), in series [1], the NA result was “inactive”.

On to `C[C@@](O)(C(=O)Nc1ccc(C(=O)NCCCCCC(=O)[O-])cc1Cl)C(F)(F)F.[Na+]`, for which the Control in series [4] was found to be 94%.

Consider `C[C@@](O)(C(=O)Nc1ccc(S(=O)(=O)NCc2ccccn2)cc1Cl)C(F)(F)F`, for which the Control in series [2] came out at 84%; in [3], 64%.

`COC(=O)[C@H](Cc1c[nH]c2ccccc12)N(C)C(=O)c1ccc(NC(=O)[C@@](C)(O)C(F)(F)F)c(Cl)c1` registered a Control in [9] of 102%.

For the molecule `CC(O)(C(=O)Nc1cccc(C(F)(F)F)c1)C(F)(F)F` (stereo unspecified), the NA result in series [1] was “inactive”.

In turn, `CN(CCCO)C(=O)c1ccc(NC(=O)[C@@](C)(O)C(F)(F)F)c(Cl)c1` showed a Control in series [9] of 114%.

On to `C[C@@](O)(C(=O)Nc1ccc(S(=O)(=O)N2CCC(N)C2)cc1Cl)C(F)(F)F` (stereo partly specified), for which the Control turned out to be 70% in series [2] and 82% in series [3].

In the series listed under Homo sapiens, `COC(=O)c1cccc(NC(=O)C(C)(O)C(F)(F)F)c1Cl` (stereo unspecified) returned a concentration giving a half-maximal response (EC50) of 13.8 µM.

Take `CCOCCCNS(=O)(=O)c1ccc(NC(=O)[C@@](C)(O)C(F)(F)F)c(Cl)c1`: the values for the Control in series [2] and in series [3] were 70% and 72%, respectively.

Regarding `Cc1cccc(C)c1NC(=O)C(C)(O)C(F)(F)F` (stereo unspecified), the NA entry in series [1] is “inactive”.

Molecule `CC(C)[C@@H](C(=O)[O-])N(C)C(=O)c1ccc(NC(=O)[C@@](C)(O)C(F)(F)F)c(Cl)c1.[Na+]` gave a Control in [9] of 87%.

For `C[C@@](O)(C(=O)Nc1ccc(C(=O)N[C@@H](CCc2ccccc2)C(=O)O)cc1Cl)C(F)(F)F`, the Control in series [9] came out at 97%.

For `COc1ccc(Cl)c(NC(=O)C(C)(O)C(F)(F)F)c1` (stereo unspecified), in series [1], the NA entry is “inactive”.

`CC(O)(C(=O)Nc1cccc(C(=O)c2ccccc2)c1Cl)C(F)(F)F` (stereo unspecified) yielded an EC50 in the series filed under Homo sapiens of 11 µM.

Regarding `CC(C)CNS(=O)(=O)c1ccc(NC(=O)C(C)(C)O)c(Cl)c1`, the Control in series [8] came out at 69%; in [10] it was 76%; in series [2] it was 95%; in series [3], 101%.

In series [4], `C[C@@](O)(C(=O)Nc1ccc(C(=O)N[C@@H](Cc2ccccc2)C(=O)[O-])cc1Cl)C(F)(F)F.[Na+]` displayed a Control of 115%.

On to `CC(C)CNS(=O)(=O)c1ccc(NC(=O)[C@@](C)(O)C(F)(F)F)c(Cl)c1`, for which the Control in [7] worked out at 83%; in [11] it was 100%; in [2], 60%; in [3] it was 69%.

In turn, `C[C@@](O)(C(=O)Nc1ccc(C(=O)N[C@@H](Cc2ccc(-c3ccccc3)cc2)C(=O)O)cc1Cl)C(F)(F)F` gave a Control in series [9] of 101%.

`CC(O)(C(=O)Nc1cccc(C(=O)O)c1Cl)C(F)(F)F` (stereo unspecified): the peak level in series [12] (Cmax) was 87.3 µM. Also, the exposure (AUC) in series [13] is 143 µM·h. Also, the time of peak concentration (Tmax) in series [14] worked out at 0.5 h. Further, the half-life in [15] was 4.6 h.

Molecule `C[C@@](O)(C(=O)Nc1ccc(C(=O)N2CCN(c3ccccn3)CC2)cc1Cl)C(F)(F)F` gave a Control in series [4] of 63%.

In [9], `C[C@@H](C(=O)[O-])N(C)C(=O)c1ccc(NC(=O)[C@@](C)(O)C(F)(F)F)c(Cl)c1.[Na+]` yielded a Control of 94%.

The record behind these values is ChEMBL document CHEMBL1133733, “Anilides of (R)-trifluoro-2-hydroxy-2-methylpropionic acid as inhibitors of pyruvate dehydrogenase kinase” (J Med Chem, 2000).
